Bioassay records deposited in PubChem by The Scripps Research Institute Molecular Screening Center.
An excerpt weighted towards active compounds, which were near 2.2% of everything screened.
M1 ag = human M1 muscarinic receptor agonism; P11229; 0.33% of 360,000 active; CHO-K1 hM1, Fluo-8 calcium fluorescence, agonist mode; 0% DMSO, 100% acetylcholine EC100; activation, % at 3 µM; AID 588814;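 active = activation above the run's mean compound activation plus 3 SD, cut at about 16% in these data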;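 note: peak over basal fluorescence ratio within a 140 s kinetic read after compound addition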
CHRM5 antagonist = blocks acetylcholine activation of human M5 receptor. P08912. CHO-hM5 cells, Fluo-8 calcium fluorescence, ACh EC80. inhibition, % at 3 µM. 0.59% of 360,000 active. AID 624040;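 active = inhibition above a per-plate cutoff, the mean of that plate's test compounds plus 3 SD, cut at about 27% in these data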;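 note: 0% = acetylcholine EC80 with DMSO and 100% = DMSO without agonist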
Target sequence (P08912 whole entry, looked up): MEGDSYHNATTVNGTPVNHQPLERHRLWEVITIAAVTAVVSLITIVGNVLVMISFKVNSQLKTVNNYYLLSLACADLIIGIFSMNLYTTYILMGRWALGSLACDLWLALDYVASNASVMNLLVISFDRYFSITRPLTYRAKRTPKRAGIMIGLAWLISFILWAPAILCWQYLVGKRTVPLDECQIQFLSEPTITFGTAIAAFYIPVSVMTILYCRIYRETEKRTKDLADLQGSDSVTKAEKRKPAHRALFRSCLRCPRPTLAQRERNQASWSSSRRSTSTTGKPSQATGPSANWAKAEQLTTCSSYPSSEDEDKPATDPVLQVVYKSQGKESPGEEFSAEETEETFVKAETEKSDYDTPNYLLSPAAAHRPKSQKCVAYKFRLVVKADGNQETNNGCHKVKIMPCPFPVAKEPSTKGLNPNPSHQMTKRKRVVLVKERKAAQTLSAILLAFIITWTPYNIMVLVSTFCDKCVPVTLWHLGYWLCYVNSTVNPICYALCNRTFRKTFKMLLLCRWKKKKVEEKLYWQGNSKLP
M1 PAM = positive allosteric modulators of human M1 muscarinic receptor. 0.088% of 360,000 active. AID 588819. CHO-K1 hM1, Fluo-8 calcium fluorescence, ACh EC20; 0% = ACh EC20, 100% = maximal ACh. P11229. activation, % at 3 µM; in the data active = activation above about 19%, passing the limit was not always enough
CHRM5 PAM = positive allosteric modulators of human muscarinic M5 receptor. 0.3% of 360,000 active. activation, % at 3 µM. AID 624038. CHO-K1 hM5, Fluo-8 calcium, ACh EC20 PAM; 0% = ACh EC20, 100% = ACh EC100. P08912;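 active = activation above the run cutoff, the mean activation of all test compounds plus 3 SD, cut at about 18% in these data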
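System – CHO-K1 hM5 cells · Compound – 3 µM, single dose · Incubation – compound preincubation 140 s before EC20 acetylcholine addition · Technique – Fluo-8 calcium fluorescence · Measure – Max/basal fluorescence ratio as % of EC20–EC100 ACh window · Benchmarks – low control EC20 acetylcholine (0%), high control EC100 acetylcholine (100%) · Replication – singlicate, one well per test compound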
CHRM5 agonist = CHRM5 agonism in calcium assay; 0.19% of 360,000 active; activation, % at 3 µM; P08912; CHO-K1 hM5 cells, Fluo-8 calcium fluorescence; 0% DMSO wells, 100% maximal acetylcholine response;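 active = activation above the run's mean over test compounds plus 3 SD, cut at about 23% in these data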;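 note: signal is peak over basal fluorescence ratio across the kinetic read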
CHRM1 antagonist = human CHRM1 antagonism. P11229. inhibition, % at 3 µM. CHO-K1 hM1, Fluo-8 calcium fluorescence, ACh EC80 antagonist. 1.3% of 360,000 active. AID 588852;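 active = percent inhibition above its own plate's cutoff, namely the mean of that plate's compound wells plus 3 SD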;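 note: peak over basal fluorescence ratio during 140 s after agonist addition; 0% = ACh EC80 plus DMSO and 100% = DMSO alone without agonist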
Active calls of the source: *; / = not tested or not shown.

SMILES | M1 ag | CHRM5 antagonist | M1 PAM | CHRM5 PAM | CHRM5 agonist | CHRM1 antagonist
O=C([C@@H]1CC=C[C@@H]2CCN(C3CCCCC3)C(=O)[C@@H]21)N1CCN(c2ccccc2)CC1 | -6 | 9 | 5 | 2 | -2 | -3
Cc1ccc(C(C(=O)NCc2ccc(F)cc2)N(Cc2ccco2)C(=O)c2snc(C(N)=O)c2N)o1 (stereo unspecified) | -1 | 26 | -16 | -14 | 3 | 35*
O=C(NCc1ccccc1)N1CCN(CCO)CC1 | -3 | -3 | 4 | -6 | -1 | -10
CC(C)(C)c1csc(NC(=O)C2=COCCO2)n1 | -6 | 1 | -15 | -6 | -7 | 40*
O=C(O)C12CC3CC(C1)CC(n1ncc(N4CCN(c5ccccc5)CC4)c(Cl)c1=O)(C3)C2 | -5 | 3 | -9 | -2 | 0 | 13
COC(=O)CSc1nc2ccccn2c(=O)c1C=O | -8 | -5 | 2 | 6 | -3 | 4
Brc1ccc(-c2cnc3n2CCCC3)cc1 | -5 | 0 | -18 | -9 | -11 | 9
CCCOc1ccc(C(=O)NNC(=S)NC(=O)c2cccs2)cc1 | 92* | 42* | -25 | -17 | 72* | 78*
Cc1ccccc1NS(=O)(=O)c1ccc(NC(=O)c2ccco2)cc1 | 0 | -14 | -7 | 28* | -2 | 9
COc1ccc(C2(c3ccc(OC)cc3)NC(=O)N(CC(=O)Nc3ccc(OC(F)F)cc3)C2=O)cc1 | 3 | 3 | 12 | 2 | -2 | -18
CC1c2cc3c(cc2CCN1CC(=O)Nc1ccccc1)OCCCO3 (stereo unspecified) | -7 | 8 | -32 | -12 | 4 | 33*
COc1ccc(N(CCC#N)S(=O)(=O)c2cccc3nsnc23)cc1 | -8 | 6 | -10 | -6 | -10 | 25*
N=c1c2c3c(sc2nc2n1CCCCC2)CCCCC3 | -4 | 7 | -21 | -12 | -6 | 92*
COc1ccccc1N1CCN(C(=O)c2ccc3noc(-c4ccccc4)c3c2)CC1 | 7 | 4 | 0 | -13 | 25* | -10
CCOC(=O)CCN(C(=S)Nc1ccccc1)C1CCCCC1 | -2 | 15 | 10 | -7 | -2 | -11
O=C(O)c1cccc(N2C(=O)c3cccc4c(Cl)ccc(c34)C2=O)c1 | -7 | -4 | 0 | -2 | -2 | 0
Cc1nn(C)c(C(=O)N/N=C/c2ccncc2)c1Cl | -3 | -2 | 8 | 4 | -2 | -14
O=C(O)Cn1cc(CN2CCOCC2)c2ccccc21 | -1 | 15 | 3 | -7 | 1 | -4
COc1ncnc2c1ncn2CCCN1CCN(Cc2ccc(C)cc2)CC1 | -11 | 3 | -16 | 3 | -3 | 28*
CCN(CC)C(=O)C1=C(C)N(CCCN2CCCC2=O)C(=O)C(CC(=O)NCCCN(C)C)C1 (stereo unspecified) | -3 | 1 | 6 | -2 | 2 | -5
CN(C)CC(O)COc1cc2ccccc2cc1C(=O)N1CCCCC1 (stereo unspecified) | 10 | -4 | -6 | 4 | -3 | 33*
Cc1csc(-c2cc(C(=O)NCc3ccc(F)cc3)n[nH]2)c1 | 0 | -4 | 9 | 0 | 0 | -16
COc1cccc(N/C=C/C(=O)c2ccc(OC)c(OC)c2)c1 | -3 | -10 | 0 | -2 | 6 | -10
OC(CNCCc1ccccc1)COc1ccc(OCC(O)CNCCc2ccccc2)cc1 (stereo unspecified) | -8 | 3 | -4 | -1 | -18 | 7
O=C(CCNS(=O)(=O)c1cccc2nsnc12)N1CCN(c2ccccn2)CC1 | -5 | 7 | -22 | -4 | -7 | 89*
SMILES | M1 ag | CHRM5 antagonist | M1 PAM | CHRM5 PAM | CHRM5 agonist | CHRM1 antagonist
CCNc1nc2c(c(=O)n(C)c(=O)n2C)n1Cc1ccc(Cl)cc1 | 2 | 25 | -13 | -16 | 6 | 29*
CCCc1cc(=O)[nH]c2nnc(SCC(=O)Nc3ccc(NC(C)=O)cc3)n12 | -2 | 13 | 5 | -2 | 1 | -9
Cc1ccc(NC(=O)COC(=O)Cc2ccccc2)cc1S(=O)(=O)N1CCOCC1 | -2 | 0 | 6 | -9 | 2 | -5
CCC(=O)Nc1cccc(NC(=O)CSc2nnc(C3CC3)n2C)c1 | -2 | -7 | 1 | 36* | 4 | -5
O=C(Nc1nnc([C@@H]2C[C@H](O)[C@@H](CO)O2)s1)Nc1ccccc1Oc1ccccc1 | -5 | -2 | 7 | 1 | 1 | -9
Cc1ccc(NC(=O)CNC(=O)c2cccc(C)c2)nc1 | 21* | 1 | 0 | -2 | 2 | -7
O=[N+]([O-])c1ccc(NN=C2CC3CCC2C3)c([N+](=O)[O-])c1 (stereo unspecified) | -6 | 9 | -23 | -15 | 7 | 39*
Cc1ccc2c(c1)[C@H]1[C@H](CO2)[C@H](c2ccccc2)[C@]2(C)C(=O)Nc3cc(F)c(F)cc3C(=O)N12 | -9 | 11 | -31 | -16 | -5 | 41*
Fc1ccc(-c2nnc3ccc(N4CCCC4)nn23)cc1 | -5 | 1 | -30 | -1 | 2 | 102*
CCOc1cc(C(=O)OCC(=O)Nc2cc(C)on2)cc(OCC)c1OCC | -5 | 3 | 3 | 1 | 0 | -4
CC(=O)N1CCN(C(=O)c2cc(S(=O)(=O)N3CCCCC3)ccc2Cl)CC1 | -4 | 5 | 10 | 3 | -1 | -13
CC1(C(=O)NS(=O)(=O)Cc2ccccc2C(F)(F)F)CCN1C(=O)Cc1cccs1 (stereo unspecified) | -1 | 5 | -4 | -2 | 1 | -10
Cc1ccc(NC(=O)c2cc(NC(=O)c3ccco3)ccc2N2CCOCC2)cc1 | -3 | 0 | 0 | -9 | 1 | 7
Cc1ccccc1Nc1nc(N)nc(COC(=O)c2ccc(O)cc2)n1 | 19* | 5 | 12 | -4 | 12 | -6
CCOc1ccc(NS(=O)(=O)c2ccc(C(=O)N3CCN(c4ncccn4)CC3)cc2)cc1 | 6 | 18 | -5 | -27 | 14 | 11
O=C1CCC(/C=C/c2ccccc2)=NN1Cc1ccc(F)cc1 | -6 | 8 | -3 | -11 | -4 | 2
Cc1ccccc1CN1C(=O)c2ccccc2C1c1nnnn1C(C)C (stereo unspecified) | / | -1 | / | 2 | -3 | /
CN1CCS/C1=C/C=C1\SC(=S)N(CC(=O)O)C1=O | 16* | 5 | -5 | -7 | 31* | 7
O=C(CN1C(=O)C2CCCCC2C1=O)Nc1cc([N+](=O)[O-])ccc1F (stereo unspecified) | -3 | 3 | 3 | -2 | 0 | 1
